How the values were obtained:
[1] = tested on: Pseudomonas aeruginosa; assay: Synergistic antibacterial activity against Pseudomonas aeruginosa 776 assessed as cefepime MIC at 4 ug/ml by broth microdilution method; format: functional; details: dose 4 µg/ml
[2] = tested on: Acinetobacter baumannii; assay: Synergistic antibacterial activity against Acinetobacter baumannii PR323 producing OXA-24/40 assessed as meropenem MIC at 4 ug/ml by broth microdilution method; format: functional; details: dose 4 µg/ml
[3] = tested on: Klebsiella pneumoniae; assay: Synergistic antibacterial activity against Klebsiella pneumoniae 972/1910 producing KPC-3 assessed as meropenem MIC at 8 ug/ml by broth microdilution method; format: functional; details: dose 8 µg/ml
[4] = tested on: Klebsiella pneumoniae; assay: Synergistic antibacterial activity against Klebsiella pneumoniae 972/1910 producing KPC-3 assessed as cefepime MIC at 4 ug/ml by broth microdilution method; format: functional; details: dose 4 µg/ml
[5] = tested on: Pseudomonas aeruginosa; assay: Synergistic antibacterial activity against Pseudomonas aeruginosa 839 assessed as meropenem MIC at 8 ug/ml by broth microdilution method; format: functional; details: dose 8 µg/ml
[6] = tested on: Klebsiella pneumoniae; assay: Synergistic antibacterial activity against Klebsiella pneumoniae 660/1568 producing KPC-3 assessed as cefepime MIC at 8 ug/ml by broth microdilution method; format: functional; details: dose 8 µg/ml
Procedure, shortened: (§1)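 Broth microdilution per CLSI guidelines, using custom frozen panels. […] Each partner drug was also tested alone. MICs were run in triplicate and the modal value is reported.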

[7] = tested on: Acinetobacter baumannii; assay: Synergistic antibacterial activity against Acinetobacter baumannii PR363 producing OXA-23 assessed as meropenem MIC at 8 ug/ml by broth microdilution method; format: functional; details: dose 8 µg/ml
[8] = tested on: Klebsiella pneumoniae; assay: Synergistic antibacterial activity against Klebsiella pneumoniae 729/1679 producing KPC-3 assessed as cefepime MIC at 4 ug/ml by broth microdilution method; format: functional; details: dose 4 µg/ml; procedure, shortened: as §1
[9] = tested on: Acinetobacter baumannii; assay: Synergistic antibacterial activity against ADC deleted Acinetobacter baumannii assessed as cefepime MIC at 8 ug/ml by broth microdilution method; format: functional; details: dose 8 µg/ml
[10] = tested on: Pseudomonas aeruginosa; assay: Synergistic antibacterial activity against Pseudomonas aeruginosa CL232 assessed as meropenem MIC at 4 ug/ml by broth microdilution method; format: functional; details: dose 4 µg/ml
[11] = tested on: Klebsiella pneumoniae; assay: Synergistic antibacterial activity against Klebsiella pneumoniae 1354/2241 producing KPC-3 assessed as cefepime MIC at 4 ug/ml by broth microdilution method; format: functional; details: dose 4 µg/ml; procedure, shortened: as §1
[12] = tested on: Acinetobacter baumannii; assay: Synergistic antibacterial activity against Acinetobacter baumannii PR476 producing OXA-24/40 assessed as meropenem MIC at 4 ug/ml by broth microdilution method; format: functional; details: dose 4 µg/ml
[13] = tested on: Escherichia coli; assay: Synergistic antibacterial activity against Escherichia coli DH10B transfected with pBC SK (-) PDC-3 assessed as cefepime MIC at 4 ug/ml by broth microdilution method; format: functional; details: dose 4 µg/ml; procedure, shortened: as §1
[14] = tested on: Pseudomonas aeruginosa; assay: Synergistic antibacterial activity against Pseudomonas aeruginosa CL232 assessed as cefepime MIC at 8 ug/ml by broth microdilution method; format: functional; details: dose 8 µg/ml
[15] = tested on: Klebsiella pneumoniae; assay: Synergistic antibacterial activity against Klebsiella pneumoniae 901/1860 producing KPC-3 assessed as cefepime MIC at 8 ug/ml by broth microdilution method; format: functional; details: dose 8 µg/ml
[16] = tested on: Acinetobacter baumannii; assay: Synergistic antibacterial activity against ADC deleted Acinetobacter baumannii transfected with pWH1266 OXA-23 assessed as meropenem MIC at 4 ug/ml by broth microdilution method; format: functional; details: dose 4 µg/ml
[17] = tested on: Klebsiella pneumoniae; assay: Synergistic antibacterial activity against Klebsiella pneumoniae 977/1916 producing KPC-3 assessed as cefepime MIC at 4 ug/ml by broth microdilution method; format: functional; details: dose 4 µg/ml
[18] = tested on: Klebsiella pneumoniae; assay: Synergistic antibacterial activity against Klebsiella pneumoniae 1315/2198 producing KPC-3 assessed as cefepime MIC at 4 ug/ml by broth microdilution method; format: functional; details: dose 4 µg/ml; procedure, shortened: as §1
[19] = tested on: Klebsiella pneumoniae; assay: Synergistic antibacterial activity against Klebsiella pneumoniae 1108/1989 producing KPC-3 assessed as meropenem MIC at 8 ug/ml by broth microdilution method; format: functional; details: dose 8 µg/ml; procedure, shortened: as §1
[20] = tested on: Klebsiella pneumoniae; assay: Synergistic antibacterial activity against Klebsiella pneumoniae CAV 1543 producing OXA-48 assessed as meropenem MIC at 4 ug/ml by broth microdilution method; format: functional; details: dose 4 µg/ml
[21] = tested on: Klebsiella pneumoniae; assay: Synergistic antibacterial activity against Klebsiella pneumoniae 1398/2291 producing KPC-3 assessed as cefepime MIC at 4 ug/ml by broth microdilution method; format: functional; details: dose 4 µg/ml; procedure, shortened: as §1
[22] = tested on: Escherichia coli; assay: Synergistic antibacterial activity against Escherichia coli DH10B transfected with pBC SK (-) KPC-2 assessed as cefepime MIC at 4 ug/ml by broth microdilution method; format: functional; details: dose 4 µg/ml
[23] = tested on: Klebsiella pneumoniae; assay: Synergistic antibacterial activity against Klebsiella pneumoniae 1084/1957 producing KPC-3 assessed as meropenem MIC at 8 ug/ml by broth microdilution method; format: functional; details: dose 8 µg/ml; procedure, shortened: as §1
[24] = tested on: Escherichia coli; assay: Synergistic antibacterial activity against Escherichia coli DH10B transfected with pBC SK (-) PDC-3 assessed as meropenem MIC at 8 ug/ml by broth microdilution method; format: functional; details: dose 8 µg/ml; procedure, shortened: as §1
[25] = tested on: Klebsiella pneumoniae; assay: Synergistic antibacterial activity against Klebsiella pneumoniae 761/1723 producing KPC-3 assessed as cefepime MIC at 8 ug/ml by broth microdilution method; format: functional; details: dose 8 µg/ml; procedure, shortened: as §1
[26] = tested on: Pseudomonas aeruginosa; assay: Synergistic antibacterial activity against Pseudomonas aeruginosa 795 assessed as meropenem MIC at 4 ug/ml by broth microdilution method; format: functional; details: dose 4 µg/ml
[27] = tested on: Acinetobacter baumannii; assay: Synergistic antibacterial activity against ADC deleted Acinetobacter baumannii transfected with pWH1266 OXA-23 assessed as cefepime MIC at 4 ug/ml by broth microdilution method; format: functional; details: dose 4 µg/ml
[28] = tested on: Pseudomonas aeruginosa; assay: Synergistic antibacterial activity against Pseudomonas aeruginosa CL232 assessed as meropenem MIC at 8 ug/ml by broth microdilution method; format: functional; details: dose 8 µg/ml
[29] = tested on: Klebsiella pneumoniae; assay: Synergistic antibacterial activity against Klebsiella pneumoniae 935/1884 producing KPC-3 assessed as meropenem MIC at 8 ug/ml by broth microdilution method; format: functional; details: dose 8 µg/ml
[30] = tested on: Bacteria; assay: Inhibition of bacteria ADC-7 assessed as half life using nitrocefin as substrate
[31] = tested on: Acinetobacter baumannii; assay: Synergistic antibacterial activity against Acinetobacter baumannii PR420 producing OXA-23/24/40 assessed as meropenem MIC at 8 ug/ml by broth microdilution method; format: functional; details: dose 8 µg/ml
[32] = tested on: Klebsiella pneumoniae; assay: Synergistic antibacterial activity against Klebsiella pneumoniae 977/1916 producing KPC-3 assessed as meropenem MIC at 8 ug/ml by broth microdilution method; format: functional; details: dose 8 µg/ml
[33] = tested on: Acinetobacter baumannii; assay: Synergistic antibacterial activity against Acinetobacter baumannii PR381 producing OXA-24/40 assessed as meropenem MIC at 4 ug/ml by broth microdilution method; format: functional; details: dose 4 µg/ml
[34] = tested on: Acinetobacter baumannii; assay: Synergistic antibacterial activity against Acinetobacter baumannii PR476 producing OXA-24/40 assessed as meropenem MIC at 8 ug/ml by broth microdilution method; format: functional; details: dose 8 µg/ml
[35] = tested on: Klebsiella pneumoniae; assay: Synergistic antibacterial activity against Klebsiella pneumoniae 440/1360 producing KPC-2 assessed as cefepime MIC at 4 ug/ml by broth microdilution method; format: functional; details: dose 4 µg/ml; procedure, shortened: as §1
[36] = tested on: Bacteria; assay: Inhibition of bacteria PDC-3 assessed as half life using nitrocefin as substrate
[37] = tested on: Pseudomonas aeruginosa; assay: Synergistic antibacterial activity against Pseudomonas aeruginosa 776 assessed as meropenem MIC at 8 ug/ml by broth microdilution method; format: functional; details: dose 8 µg/ml

Q: Which results are given for O=C(NNC(=O)[C@@H]1CC[C@@H]2CN1C(=O)N2OS(=O)(=O)O)[C@@H]1CCCNC1 [ZIDEBACTAM]?
A: MIC [1]: 16 µg/mL; MIC [2]: > 16 µg/mL; MIC [3]: ≤ 0.12 µg/mL; MIC [4]: ≤ 0.12 µg/mL; MIC [5]: ≤ 0.12 µg/mL; MIC [6]: ≤ 0.12 µg/mL; MIC [7]: > 16 µg/mL; MIC [8]: ≤ 0.12 µg/mL; MIC [9]: 0.5 µg/mL; MIC [10]: > 16 µg/mL; MIC [11]: ≤ 0.12 µg/mL; MIC [12]: 0.25 µg/mL; MIC [13]: ≤ 0.12 µg/mL; MIC [14]: 16 µg/mL; MIC [15]: ≤ 0.12 µg/mL; MIC [16]: > 16 µg/mL; MIC [17]: ≤ 0.12 µg/mL; MIC [18]: ≤ 0.12 µg/mL; MIC [19]: ≤ 0.12 µg/mL; MIC [20]: ≤ 0.12 µg/mL; MIC [21]: ≤ 0.12 µg/mL; MIC [22]: ≤ 0.12 µg/mL; MIC [23]: ≤ 0.12 µg/mL; MIC [24]: ≤ 0.12 µg/mL; MIC [25]: ≤ 0.12 µg/mL; MIC [26]: 16 µg/mL; MIC [27]: 16 µg/mL; MIC [28]: > 16 µg/mL; MIC [29]: ≤ 0.12 µg/mL; T1/2 [30]: 11 min; MIC [31]: > 16 µg/mL; MIC [32]: ≤ 0.12 µg/mL; MIC [33]: > 16 µg/mL; MIC [34]: 0.25 µg/mL; MIC [35]: ≤ 0.12 µg/mL; T1/2 [36]: 3.3 min; MIC [37]: 16 µg/mL
